In ChEMBL document CHEMBL2424614, “A novel p-terphenyl derivative inducing cell-cycle arrest and apoptosis in MDA-MB-435 cells through topoisomerase inhibition” (Eur J Med Chem, 2013):
Active and inactive are the calls of the source. The rule behind the calls is not given here.

Columns and labels:
MDA-MB-435 [1] = assay: Induction of DNA damage in human MDA-MB-435 cells assessed as phosphorylation of p53 at Ser15 at 0.5 uM after 12 hrs by Western blotting analysis; type: functional, cell-based
Procedure, shortened: (§1)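 Treated MDA-MB-435 cells lysed in ice-cold Tris-HCl pH 7.4 buffer with Triton, phosphatase and protease inhibitors. Lysates clarified, boiled in SDS loading buffer, run on 8-12% SDS-PAGE and blotted. Membranes blocked in 5% skim milk, probed with primary antibodies, then peroxidase secondaries with ECL detection. β-actin as loading control.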

MDA-MB-435 [2] = assay: Cell cycle arrest in human MDA-MB-435 cells assessed as accumulation at G2/M phase at 0.5 uM after 24 hrs by propidium iodide staining-based flow cytometry (reference value: 14.05%); type: functional
MDA-MB-435 [3] = assay: Cell cycle arrest in human MDA-MB-435 cells assessed as accumulation at G1 phase at 0.25 uM after 24 hrs by propidium iodide staining-based flow cytometry (reference value: 28.06%); type: functional
[4] = molecular target: DNA topoisomerase 2-alpha (Homo sapiens) (UniProt P11388); assay: Inhibition of recombinant human DNA topoisomerase 2-alpha assessed as supression of kDNA decatenation at 100 uM after 30 mins by agarose gel electrophoresis
Sequence of DNA topoisomerase 2-alpha (Homo sapiens) (P11388 whole entry): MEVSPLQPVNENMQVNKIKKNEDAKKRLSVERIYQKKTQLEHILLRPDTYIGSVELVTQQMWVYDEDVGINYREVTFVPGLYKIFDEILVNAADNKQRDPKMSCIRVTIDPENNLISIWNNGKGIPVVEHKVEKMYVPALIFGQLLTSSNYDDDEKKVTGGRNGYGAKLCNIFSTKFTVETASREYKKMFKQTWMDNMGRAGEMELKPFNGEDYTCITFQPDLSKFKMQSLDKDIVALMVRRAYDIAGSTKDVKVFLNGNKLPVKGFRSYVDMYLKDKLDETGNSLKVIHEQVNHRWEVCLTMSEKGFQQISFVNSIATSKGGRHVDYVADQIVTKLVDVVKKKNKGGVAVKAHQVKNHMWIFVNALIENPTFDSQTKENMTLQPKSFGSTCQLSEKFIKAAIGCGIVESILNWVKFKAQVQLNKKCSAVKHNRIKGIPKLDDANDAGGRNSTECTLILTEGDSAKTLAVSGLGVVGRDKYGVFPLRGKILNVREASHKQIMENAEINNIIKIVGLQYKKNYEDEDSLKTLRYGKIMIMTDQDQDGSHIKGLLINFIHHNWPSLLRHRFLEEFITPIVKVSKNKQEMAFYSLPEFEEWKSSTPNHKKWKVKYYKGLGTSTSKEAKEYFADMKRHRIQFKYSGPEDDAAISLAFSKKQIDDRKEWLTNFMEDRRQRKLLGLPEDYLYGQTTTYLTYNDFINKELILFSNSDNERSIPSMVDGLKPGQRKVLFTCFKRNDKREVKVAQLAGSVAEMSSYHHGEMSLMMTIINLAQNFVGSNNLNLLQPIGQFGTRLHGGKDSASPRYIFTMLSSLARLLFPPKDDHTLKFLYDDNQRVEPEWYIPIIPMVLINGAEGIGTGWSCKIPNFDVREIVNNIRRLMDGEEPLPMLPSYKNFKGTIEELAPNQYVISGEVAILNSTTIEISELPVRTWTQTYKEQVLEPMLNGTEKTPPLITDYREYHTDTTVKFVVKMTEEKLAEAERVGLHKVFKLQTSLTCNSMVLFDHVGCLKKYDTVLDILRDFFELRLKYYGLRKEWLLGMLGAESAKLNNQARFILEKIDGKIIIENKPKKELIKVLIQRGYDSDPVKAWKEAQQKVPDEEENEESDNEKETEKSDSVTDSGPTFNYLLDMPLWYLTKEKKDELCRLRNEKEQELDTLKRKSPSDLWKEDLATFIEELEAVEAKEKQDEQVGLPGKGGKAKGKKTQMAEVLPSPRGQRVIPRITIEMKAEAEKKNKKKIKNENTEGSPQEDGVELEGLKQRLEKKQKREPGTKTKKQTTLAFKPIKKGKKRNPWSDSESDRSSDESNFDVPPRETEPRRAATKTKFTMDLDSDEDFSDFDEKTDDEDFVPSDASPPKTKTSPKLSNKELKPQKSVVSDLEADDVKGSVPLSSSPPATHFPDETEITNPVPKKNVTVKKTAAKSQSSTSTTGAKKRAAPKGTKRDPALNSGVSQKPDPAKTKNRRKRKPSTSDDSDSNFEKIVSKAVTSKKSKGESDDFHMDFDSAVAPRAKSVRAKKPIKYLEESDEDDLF
Procedure, shortened: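 ATP-dependent decatenation assay: 0.20 µg kDNA with 2 units Topo IIα at 37 °C for 30 min, 20 µL. Buffer: 50 mM Tris pH 8.0, KCl, 10 mM MgCl₂, 0.5 mM ATP, 0.5 mM DTT, 30 µg/mL BSA. Stopped with 10% SDS. Agarose gel scored for kDNA versus released minicircles.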

MDA-MB-435 [5] = assay: Cell cycle arrest in human MDA-MB-435 cells assessed as accumulation at G1 phase at 1 uM after 24 hrs by propidium iodide staining-based flow cytometry (reference value: 28.06%); type: functional
MDA-MB-435 [6] = assay: Induction of apoptosis in human MDA-MB-435 cells assessed as decrease in procaspase 3 expression after 12 to 24 hrs by Western blotting analysis; type: functional, cell-based; procedure, shortened: as §1

**Q.** For `Oc1ccc(-c2ccc(-c3ccc(O)c(O)c3)cc2)cc1`, which Activity (MDA-MB-435 [1]) is on record?
**A.** inactive

**Q.** And the Activity (MDA-MB-435 [2])?
**A.** 38.41%

**Q.** What about the Activity (MDA-MB-435 [3]) of the same molecule?
**A.** 34.91%

**Q.** What about the inhibition [4] of the same molecule?
**A.** Active

**Q.** What about the Activity (MDA-MB-435 [5]) of the same molecule?
**A.** 22.42%

**Q.** What about the Activity (MDA-MB-435 [6]) of the same molecule?
**A.** Dose-dependent effect
